≈ marks a conversion by molar mass, not a printed value. Calls of active or inactive are those of the source. The rule behind the calls is not given here.
Key:
[1] = target: Serine/threonine-protein kinase mTOR (Homo sapiens) (UniProt P42345); test: Inhibition of mTOR signaling pathway (unknown origin) in sub-genomic replicon 2A cells assessed as reduction in ratio of viral NS3 to cellular GAPDH protein level at 10 uM after 72 hrs by Western blot analysis
Outline: (§1)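 SGR2a (genotype 2a) or GS5 (genotype 1b) replicon cells were treated for 72 h, either at a single 10 μM dose or at increasing concentrations. Extracted proteins were blotted for NS3 and GAPDH, and blots plus repeats were quantified densitometrically as NS3:GAPDH ratio versus DMSO control (100%).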

[2] = target: Serine/threonine-protein kinase mTOR (Homo sapiens) (UniProt P42345); test: Inhibition of mTOR signaling pathway in human GS5 cells infected with HCV genotype 1b assessed as reduction in ratio of viral NS3 to cellular GAPDH protein level at 10 uM after 72 hrs by Western blot analysis; type: cell-based; outline: as §1
[3] = target: Serine/threonine-protein kinase mTOR (Homo sapiens) (UniProt P42345); test: Inhibition of mTOR signaling pathway in human Huh7.5 cells infected with FLAG-tagged HCV genotype 2a JFH-1 assessed as reduction in ratio of viral NS3 to cellular GAPDH protein level up to 50 uM after 72 hrs by Western blot analysis; type: cell-based
Outline: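 Huh7.5 cells were infected with genotype 2a JFH1-FLAG and co-treated at up to 50 μM for 72 h. NS3 and GAPDH were read by Western blot, and the NS3:GAPDH ratio was expressed relative to DMSO-treated cells.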

[4] = target: Serine/threonine-protein kinase mTOR (Homo sapiens) (UniProt P42345); test: Inhibition of mTOR signaling pathway in human Huh7.5 cells assessed as reduction in rps6 protein levels at 0.5 to 10 uM after 72 hrs by Western blot analysis; type: cell-based
Outline: (§2)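 Naïve, HCV-free Huh7.5 cells were incubated with increasing compound concentrations. Western blot analysis covered phospho-rps6, total rps6, S6K1 and actin.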

[5] = target: Serine/threonine-protein kinase mTOR (Homo sapiens) (UniProt P42345); test: Inhibition of mTOR signaling pathway (unknown origin) in human GS5 cells infected with HCV genotype 1b assessed as reduction in ratio of viral NS3 to cellular GAPDH protein level at 5 uM after 72 hrs by Western blot analysis relative to control; type: cell-based; outline: as §1
[6] = target: Serine/threonine-protein kinase mTOR (Homo sapiens) (UniProt P42345); test: Inhibition of mTOR signaling pathway (unknown origin) in sub-genomic replicon 2A cells assessed as reduction in ratio of viral NS3 to cellular GAPDH protein level at 5 uM after 72 hrs by Western blot analysis relative to control; outline: as §1
[7] = target: Serine/threonine-protein kinase mTOR (Homo sapiens) (UniProt P42345); test: Inhibition of mTOR signaling pathway (unknown origin) in human GS5 cells infected with HCV genotype 1b assessed as reduction in ratio of viral NS3 to cellular GAPDH protein level at 0.5 to 1 uM after 72 hrs by Western blot analysis relative to control; type: cell-based; outline: as §1
[8] = target: Serine/threonine-protein kinase mTOR (Homo sapiens) (UniProt P42345); test: Inhibition of mTOR signaling pathway (unknown origin) in sub-genomic replicon 2A cells assessed as reduction in ratio of phosphorylated rps6 protein level to rps6 protein level at 0.5 to 10 uM after 72 hrs by Western blot analysis relative to control
Outline: (§3)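 SGR2a replicon cells were incubated with increasing compound concentrations for 72 h. Western blots were run for total rps6, phospho-rps6, phospho-S6K1 and GAPDH, and blots plus repeats were quantified as p-rps6 relative to GAPDH or to total rps6.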

Hepatitis C virus [9] = test: Antiviral activity against HCV genotype 2a infected in human Huh7.5 cells electroporated with viral RNA assessed as […] reduction in ratio of viral NS3 to cellular GAPDH protein level up to 50 uM after 72 hrs by Western blot analysis; conditions: Hepacivirus hominis
[10] = target: Serine/threonine-protein kinase mTOR (Homo sapiens) (UniProt P42345); test: Inhibition of mTOR signaling pathway (unknown origin) in sub-genomic replicon 2A cells assessed as reduction in ratio of viral NS3 to cellular GAPDH protein level at 0.5 to 1 uM after 72 hrs by Western blot analysis relative to control; outline: as §1
Hepatitis C virus [11] = test: Antiviral activity against HCV genotype 2a infected in human Huh7.5 cells assessed as reduction in viral RNA level at 0.1 to 10 uM after 72 hrs by qPCR analysis; type: functional, organism-based; conditions: Hepacivirus hominis
[12] = target: Serine/threonine-protein kinase mTOR (Homo sapiens) (UniProt P42345); test: Inhibition of mTOR signaling pathway (unknown origin) in sub-genomic replicon 2A cells assessed as reduction in ratio of phosphorylated S6K1 protein level at 0.1 uM after 72 hrs by Western blot analysis; outline: as §3
[13] = target: Serine/threonine-protein kinase mTOR (Homo sapiens) (UniProt P42345); test: Inhibition of mTOR signaling pathway in human Huh7.5 cells assessed as reduction in S6K1 levels at 0.5 to 10 uM after 72 hrs by Western blot analysis; type: cell-based; outline: as §2
MDA-MB-231 = test: Inhibition of estradiol-induced proliferation in human MDA-MB-231 cells after 72 hrs by Cell-titer-Glo assay; type: functional, cell-based; conditions: MDA-MB-231, 72 h
MCF7 = test: Inhibition of estradiol-induced proliferation in human MCF7 cells after 72 hrs by Cell-titer-Glo assay; type: functional, cell-based; conditions: MCF7, 72 h
Ishikawa = test: Inhibition of estradiol-induced proliferation in human Ishikawa cells after 72 hrs by Cell-titer-Glo assay; type: functional, cell-based
Hepatitis C virus [14] = test: Antiviral activity against HCV genotype 1b infected in human GS5 cells assessed as reduction in viral RNA level at 0.1 to 10 uM after 72 hrs by qPCR analysis; type: functional, organism-based; conditions: Hepacivirus hominis
Outline: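 GS5 genotype 1b replicon cells were treated for 72 h across 0.1–10 μM. Total RNA was extracted, and HCV RNA and GAPDH mRNA were quantified by qPCR with HCV-specific primers.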

[15] = target: Serine/threonine-protein kinase mTOR (Homo sapiens) (UniProt P42345); test: Inhibition of mTOR signaling pathway (unknown origin) in sub-genomic replicon 2A cells assessed as reduction in ratio of phosphorylated rps6 protein level to rps6 protein level after 72 hrs by Western blot analysis; outline: as §3

Row | inhibition [1] | inhibition [2] | inhibition [3] | IC50 (MCF7) | SMILES | further results
1 | Active | Active | Active | – | COc1cc(C#CC(=O)c2cc(Cl)cc(Cl)c2O)cc(OC)c1OC | –
2 | Active | Active | Active | – | COc1ccc(C#CC(=O)c2cc(Br)cc(Br)c2O)cc1OC | inhibition [4]: Active; inhibition [5]: 50%; inhibition [6]: 50%; inhibition [7]: inactive; inhibition [8]: 50%; Activity (Hepatitis C virus [9]): inactive; inhibition [10]: inactive; Activity (Hepatitis C virus [11]): Active; inhibition [12]: Active; inhibition [13]: Active
3 | – | – | inactive | – | COc1ccc(-c2cc(=O)c3cc(C)cc([N+](=O)[O-])c3o2)cc1OC | –
4 | Active | Active | Active | – | COc1cc(OC)c(C(=O)C#Cc2cc(OC)c(OC)c(OC)c2)c(O)c1C | –
5 | Active | Active | Active | 3.3 µg/mL (≈ 9.4 µM) | COc1ccc(C#CC(=O)c2cc(Cl)cc(Cl)c2O)cc1OC | IC50 (MDA-MB-231): 1.98 µg/mL (≈ 5.64 µM); inhibition [5]: Active; inhibition [6]: Active; inhibition [7]: inactive; Activity (Hepatitis C virus [9]): inactive; inhibition [10]: inactive; IC50 (Ishikawa): 5.85 µg/mL (≈ 16.7 µM)
6 | Active | Active | Active | 2.24 µg/mL (≈ 6.56 µM) | COc1ccc(C#CC(=O)c2cc(C)cc([N+](=O)[O-])c2O)cc1OC | IC50 (MDA-MB-231): 0.99 µg/mL (≈ 2.9 µM); Activity (Hepatitis C virus [9]): inactive; IC50 (Ishikawa): 1.43 µg/mL (≈ 4.19 µM)
7 | – | – | inactive | > 35.7 µg/mL | COc1ccc(-c2oc3c([N+](=O)[O-])cc(C)cc3c(=O)c2O)cc1OC | IC50 (MDA-MB-231): > 35.7 µg/mL; IC50 (Ishikawa): > 35.7 µg/mL

More lines, now with the values behind:

Row | SMILES | inhibition [1] | inhibition [2] | inhibition [3] | IC50 (MCF7) | further results
8 | COc1cc(-c2oc3c(Br)cc(Br)cc3c(=O)c2O)cc(OC)c1OC | – | – | inactive | – | –
9 | COc1ccc(-c2oc3c(Cl)cc(Cl)cc3c(=O)c2O)cc1OC | – | – | inactive | > 36.7 µg/mL | IC50 (MDA-MB-231): > 36.7 µg/mL; IC50 (Ishikawa): > 36.7 µg/mL
10 | COc1cc(-c2oc3c(Cl)cc(Cl)cc3c(=O)c2O)cc(OC)c1OC | – | – | inactive | – | –
11 | COc1cc(-c2oc3c([N+](=O)[O-])cc(C)cc3c(=O)c2O)cc(OC)c1OC | – | – | inactive | – | –
12 | COc1ccc(-c2oc3c(Br)cc(Br)cc3c(=O)c2O)cc1OC | – | – | inactive | – | –
13 | Cl.O=C(c1ccc(OCCN2CCCCC2)cc1)c1c(-c2ccc(O)cc2)sc2cc(O)ccc12 [RALOXIFENE HYDROCHLORIDE] | – | – | – | 0.98 µg/mL | IC50 (MDA-MB-231): 11.2 µg/mL; IC50 (Ishikawa): 10.5 µg/mL
14 | COc1cc(-c2cc(=O)c3cc(C)cc([N+](=O)[O-])c3o2)cc(OC)c1OC | – | – | inactive | – | –
15 | COc1ccc(-c2cc(=O)c3cc(Br)cc(Br)c3o2)cc1OC | – | – | inactive | – | –
16 | COc1cc(O)c(C(=O)C#Cc2cc(OC)c(OC)c(OC)c2)c(OC)c1 | Active | Active | Active | – | inhibition [5]: 50%; inhibition [6]: 50%; inhibition [7]: inactive; Activity (Hepatitis C virus [9]): inactive; inhibition [10]: inactive; Activity (Hepatitis C virus [14]): inactive; Activity (Hepatitis C virus [11]): Active; inhibition [15]: Active
17 | CCCCCc1c(OC)cc(OC)c(C(=O)C#Cc2cc(OC)c(OC)c(OC)c2)c1O | Active | Active | inactive | – | –
18 | CC/C(=C(\c1ccc(O)cc1)c1ccc(OCCN(C)C)cc1)c1ccccc1 [AFIMOXIFENE] | – | – | – | 0.95 µg/mL (≈ 2.45 µM) | –
19 | COc1cc(-c2cc(=O)c3cc(Cl)cc(Cl)c3o2)cc(OC)c1OC | – | – | inactive | – | –
